From ChEMBL document CHEMBL3407469, “Development of benzimidazole derivatives to inhibit HIV-1 replication through protecting APOBEC3G protein” (Eur J Med Chem, 2015)
Active and inactive are the calls of the source. The calls are words filed in the database; no cut-off is given here.

Legend:
Mus musculus [1] = experiment: Toxicity in Balb/c mouse assessed as change in body weight at 500 to 1000 mg/kg, ip; assay type: organism-based; parameters: dose 500-1000 mg/kg, route intraperitoneal; settings: in vivo
Summary of the method: (§1)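 Male Balb/c mice aged 4–6 weeks were randomized into three groups (5 mice) and given a single intraperitoneal injection of 0, 500 or 1000 mg/kg. Body weight was followed for two weeks. On day 14, mice were sacrificed. Heart, liver, lung, spleen and kidney were fixed in 4% formaldehyde for H&E staining, and blood was analysed for AST, ALT, BUN and creatinine.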

293T [2] = experiment: Inhibition of full-length X4 tropic HIV-1 clone pNL4-3 Vif binding to Cullin5 (unknown origin) transfected in human 293T cells measured at 50 uM after 48 hrs by co-immunoprecipitation assay; assay type: cell-based
Summary of the method: (§2)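 293T cells were transfected with HA-tagged Vif plus Flag-tagged EloC/EloB/Cul5 plasmids and treated with compound or DMSO. After 48 h, cells were lysed in IP lysis buffer. Lysates were incubated with anti-HA beads overnight at 4 °C and washed three times in lysis buffer before analysis of co-precipitated partners.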

Mus musculus [3] = experiment: Toxicity in Balb/c mouse assessed as effect on CRE level at 500 to 1000 mg/kg, ip; assay type: organism-based; parameters: dose 500-1000 mg/kg, route intraperitoneal; settings: in vivo; summary of the method: as §1
293T [4] = experiment: Inhibition of full-length X4 tropic HIV-1 clone pNL4-3 Vif/human APOBEC3G complex transfected in human 293T cells assessed as increase in cellular APOBEC3G level measured after 48 hrs by Western blot analysis relative to control; assay type: cell-based
Summary of the method: (§3)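 293T cells were co-transfected with Vif and A3G-GFP plasmids, then treated with DMSO or a dilution series of compound. After 48 h, A3G-GFP was measured as mean fluorescence intensity on a plate reader, by western blot, or by fluorescence microscopy, each compared with the DMSO control.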

Mus musculus [5] = experiment: Toxicity in Balb/c mouse assessed as effect on AST level at 500 to 1000 mg/kg, ip; assay type: organism-based; parameters: dose 500-1000 mg/kg, route intraperitoneal; settings: in vivo; summary of the method: as §1
[6] = test system: Human immunodeficiency virus 1; experiment: Antiviral activity against X4 tropic HIV-1 clone pNL4-3 infected in H9 cells assessed as reduction in p24 antigen after 4 days by ELISA; assay type: functional, organism-based; settings: Human immunodeficiency virus 1, pNL4-3, H9, 96 h
[7] = Cytotoxicity against human H9 cells by MTS assay; assay type: cell-based
[8] = test system: Human immunodeficiency virus 1; experiment: Antiviral activity against X4 tropic HIV-1 clone pNL4-3 infected in human PBMC cells assessed as reduction in p24 antigen at 0.00005 to 5 uM after 4 days by ELISA; assay type: functional, organism-based
Mus musculus [9] = experiment: Toxicity in Balb/c mouse assessed as abnormality in lung at 500 to 1000 mg/kg, ip; assay type: organism-based; parameters: dose 500-1000 mg/kg, route intraperitoneal; settings: in vivo; summary of the method: as §1
293T [10] = experiment: Inhibition of full-length X4 tropic HIV-1 clone pNL4-3 Vif/human APOBEC3G complex transfected in human 293T cells assessed as increase in cellular APOBEC3G level measured after 48 hrs by fluorescence microscopy relative to control; assay type: cell-based; summary of the method: as §3
293T [11] = experiment: Inhibition of full-length X4 tropic HIV-1 clone pNL4-3 Vif binding to ElonginC (unknown origin) transfected in human 293T cells measured at 50 uM after 48 hrs by co-immunoprecipitation assay; assay type: cell-based; summary of the method: as §2
293T [12] = experiment: Inhibition of full-length X4 tropic HIV-1 clone pNL4-3 Vif/human APOBEC3G complex transfected in human 293T cells measured at 50 uM after 48 hrs by GFP-based fluorescence assay relative to control; assay type: cell-based
Summary of the method: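 This was the primary screen in 293T cells co-transfected with HA-Vif and A3G-GFP plasmids (Lipofectamine 2000) and given a single compound concentration. DMSO-only wells and A3G-GFP-only transfected wells served as controls. GFP was read after 48 h. A3G-GFP MFI fold change was scored as −, none or <1; +, 1–2; ++, 2–3; +++, >3.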

Mus musculus [13] = experiment: Toxicity in Balb/c mouse assessed as abnormality in kidney at 500 to 1000 mg/kg, ip; assay type: organism-based; parameters: dose 500-1000 mg/kg, route intraperitoneal; settings: in vivo; summary of the method: as §1
Mus musculus [14] = experiment: Toxicity in Balb/c mouse assessed as abnormality in heart at 500 to 1000 mg/kg, ip; assay type: organism-based; parameters: dose 500-1000 mg/kg, route intraperitoneal; settings: in vivo; summary of the method: as §1
[15] = (§4) Inhibition of purified X4 tropic HIV-1 clone pNL4-3 His tagged Vif binding to recombinant human APOBEC3G expressed in Escherichia coli BL21 assessed as reduction in max resonance unit at 9 uM preincubated with APOBEC3G for 30 mins by surface plasmon resonance method relative to untreated A3G protein control
Summary of the method: (§5)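 His-tagged Vif and A3G were expressed from pET32a in E. coli BL21 with 1 mM IPTG and purified on Ni-agarose (500 mM imidazole elution). Vif-His was immobilized on a CM5 chip in 10 mM acetate, pH 4.0, then blocked with 1 M ethanolamine. A3G-His was pre-incubated at 25 °C for 30 min with compound or DMSO in 10 mM PBS with 5% DMSO before injection. SPR binding was read as max resonance units.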

Mus musculus [16] = experiment: Toxicity in Balb/c mouse assessed as effect on ALT level at 500 to 1000 mg/kg, ip; assay type: organism-based; parameters: dose 500-1000 mg/kg, route intraperitoneal; settings: in vivo; summary of the method: as §1
Mus musculus [17] = experiment: Toxicity in Balb/c mouse assessed as abnormality in spleen at 500 to 1000 mg/kg, ip; assay type: organism-based; parameters: dose 500-1000 mg/kg, route intraperitoneal; settings: in vivo; summary of the method: as §1
Mus musculus [18] = experiment: Toxicity in Balb/c mouse assessed as abnormality in liver at 500 to 1000 mg/kg, ip; assay type: organism-based; parameters: dose 500-1000 mg/kg, route intraperitoneal; settings: in vivo; summary of the method: as §1
Mus musculus [19] = experiment: Toxicity in Balb/c mouse assessed as effect on BUN level at 500 to 1000 mg/kg, ip; assay type: organism-based; parameters: dose 500-1000 mg/kg, route intraperitoneal; settings: in vivo; summary of the method: as §1
293T [20] = experiment: Inhibition of full-length X4 tropic HIV-1 clone pNL4-3 Vif binding to ElonginB (unknown origin) transfected in human 293T cells measured at 50 uM after 48 hrs by co-immunoprecipitation assay; assay type: cell-based; summary of the method: as §2
[21] = as §4, with “4” for “9”; summary of the method: as §5

| Structure (SMILES) | Activity (Mus musculus [1]) | inhibition (293T [2]) | Activity (Mus musculus [3]) | inhibition (293T [4]) | Activity (Mus musculus [5]) | IC50 [6] [nM] | CC50 [7] [nM] | Activity [8] | Activity (Mus musculus [9]) | inhibition (293T [10]) | inhibition (293T [11]) | fold change (FC) (293T [12]) | Activity (Mus musculus [13]) | Activity (Mus musculus [14]) | Activity (Mus musculus [16]) | Activity (Mus musculus [17]) | Activity (Mus musculus [18]) | Activity (Mus musculus [19]) | inhibition (293T [20]) | also measured |
| --- | --- | --- | --- | --- | --- | --- | --- | --- | --- | --- | --- | --- | --- | --- | --- | --- | --- | --- | --- | --- |
| COc1cc(/C=C(\C#N)c2nc3ccccc3[nH]2)ccc1O | Non-toxic | inactive | Non-toxic | Dose-dependent effect | Non-toxic | 58 | > 50000 | Active | Non-toxic | Dose-dependent effect | inactive | > 3 | Non-toxic | Non-toxic | Non-toxic | Non-toxic | Non-toxic | Non-toxic | inactive | inhibition [15]: 17% |
| CCN(CC)c1ccc(/C=C(\C#N)c2nc3ccccc3[nH]2)cc1 | Non-toxic | inactive | Non-toxic | Dose-dependent effect | Non-toxic | 3.45 | > 50000 | Active | Non-toxic | Dose-dependent effect | inactive | > 3 | Non-toxic | Non-toxic | Non-toxic | Non-toxic | Non-toxic | Non-toxic | inactive | inhibition [21]: 17% |
